# Screening data: PubChem BioAssay, Broad Institute
# PAX8 reporter = lowers PAX8-driven luciferase in RMG-I cells; RMG-I TPO-luciferase reporter, SteadyGlo, 24 h; AID 652154; inhibition, % at 12.6 µM; 1.2% of 360,000 active;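 active = mean replicate inhibition at least 60% with every replicate also reaching 60%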;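 also: luciferase light reporting Pax8 driven TPO promoter activity; plate controls were median of neutral control wells for no effect and mitoxantrone controls for full effect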
# RAD52 anneal inh = RAD52 (human) annealing inhibition; P43351; recombinant RAD52 DNA annealing, FRET fluorescence; inhibition, % at 18.7 µM; 0.46% of 360,000 active;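 active = every replicate showing at least 50% inhibition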
# FN deposition inh = fibronectin deposition inhibition; AID 743247; 0.086% of 350,000 active; AH1F fibroblasts, Alexa488-fibronectin deposition fluorescence, overnight; inhibition, % at 12.6 µM;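 active = mean inhibition across replicates of 30% or more, regardless of how many single replicates reach that level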;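 also: positive control wells lacked labelled fibronectin entirely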
#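 Measured by – fluorescence 485/525 nm · System – AH1F fibroblast monolayer, labelled fibronectin deposition · Amount – 10000 cells per well · Buffer or medium – serum-reduced DMEM (2% serum) · Doses – single dose, pinned · Also added – fluorescent fibronectin at 24 nM final · Schedule – 1 h cell attachment, overnight exposure to compound and label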
# RAD54 branch = inhibitors of human RAD54 branch migration; inhibition, % at 10.4 µM; RAD54 Holliday junction branch migration, FAM/BHQ fluorescence; 0.14% of 360,000 active; AID 602329; Q92698;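 active = mean normalized replicate activity at least 40 and at least half of replicates scoring 40 or more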;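 also: 0% = median of neutral control wells and 100% = median of positive control wells; inhibitors cause a drop in the FAM fluorescence signal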
# * = called active by the depositor; ? = inconclusive; · = not tested or not shown. A selection: hits, their analogues and other compounds. The true share with any hit is near 1.3%.
SMILES,PAX8 reporter,RAD52 anneal inh,FN deposition inh,RAD54 branch
CO[C@H]1CN(C)C(=O)c2ccc(NC(=O)Nc3cccc(Cl)c3)cc2OC[C@@H](C)NC[C@@H]1C,7,24,2,8
N#C[C@@H]1[C@@H](c2ccccc2-c2cccc(F)c2)[C@H](CO)N1C(=O)C1CCCC1,·,114*,-6,·
Cc1ccc(S(=O)(=O)N(C)C[C@H]2Oc3ccc(NC(=O)Nc4ccc(C(F)(F)F)cc4)cc3CC(=O)N([C@H](C)CO)C[C@H]2C)cc1,63*,23,3,3
CC(=O)NC1(c2ccccc2)CCN(C(=O)N2CCOCC2)CC1,-17,·,0,4
C[C@@H]1CCCCO[C@H](CN(C)C(=O)c2ccccc2)[C@@H](C)CN([C@@H](C)CO)C(=O)c2cc(NC(=O)Nc3ccc(C(F)(F)F)cc3)ccc2O1,94*,-21,·,-2
COc1ccc(CN(Cc2ccccn2)S(=O)(=O)c2ccc(-n3cnnn3)cc2)cc1,·,·,·,7
CN1C(=O)c2cc(NC(=O)c3cccc(F)c3)ccc2OC[C@@H]2O[C@@H](CC(=O)NCC3CC3)CC[C@H]21,-12,0,-3,·
CC1CCC(C(C)C)C(OC(=O)Cn2c(-c3ccc(Cl)cc3)[n+](C)c3ccccc32)C1 (centres undefined),96*,43,-7,26
CCN(CC)CCN(C(=O)c1ccc(C(=O)c2ccccc2)cc1)c1nc2cc3c(cc2s1)OCO3,-100,-13,-1,-1
COc1ccc(-c2csc3ncnc(N4CCN(S(=O)(=O)c5cccc(C(F)(F)F)c5)CC4)c23)cc1,-5,-16,2,·
C=C1C(=O)[C@@]23[C@H](O)C[C@@H]4C(C)(C)CC[C@H](O)[C@@]4(C)[C@@H]2CC[C@@H]1[C@H]3O,112*,-9,24,1
O=C(C[n+]1cc(-c2ccc(Cl)cc2)n2c1CCCCC2)c1ccccc1,93*,-1,-11,·
COc1cc(-c2cnc3c(NC=O)cc(-c4ccccc4)cn23)cc(OC)c1OC,92*,-25,-4,4
C[C@@H]1CN([C@@H](C)CO)S(=O)(=O)c2ccc(C#Cc3ccncc3)cc2O[C@H]1CN(C)C(=O)C1CCCCC1,?,31,·,-2
CCOC(=O)C(C)NC(=O)CCc1nnc2ccc(N3CCCCC3)nn12 (centres undefined),-2,4,5,-1
C[C@H]1CCCCO[C@@H](CN(C)C(=O)Nc2ccccc2)[C@@H](C)CN([C@@H](C)CO)C(=O)c2cc(NC(=O)Nc3ccc(C(F)(F)F)cc3)ccc2O1,17,5,·,·
Nc1nc(F)nc2c1ncn2[C@@H]1O[C@H](CO)[C@@H](O)[C@H]1O,108*,-5,28,-3
C[C@@H]1CCCCO[C@@H](CN(C)C(=O)CCCN(C)C)[C@@H](C)CN([C@H](C)CO)C(=O)c2cc(NS(C)(=O)=O)ccc2O1,-3,-11,·,-1
COc1cc(C(=O)NC(=S)N(CCc2ccccc2)CCc2ccccc2)cc(OC)c1OC,75*,·,3,1
O=C1C(=O)c2cccnc2-c2ncccc21,107*,42,45*,·
Cc1cc(Nc2cc(Cl)nc(Sc3ccc(NC(=O)C4CC4)cc3)n2)n[nH]1,75*,-12,13,12
O=C(NC(C(=O)N1CCCC1C(=O)NC1CCCC1)c1ccccc1)c1cccs1 (centres undefined),-13,1,0,·
CC(C)NC(=O)N(C)C[C@@H]1OCCCC[C@@H](C)Oc2ccc(NC(=O)Nc3ccc(C(F)(F)F)cc3)cc2C(=O)N([C@@H](C)CO)C[C@H]1C,49,-7,-12,·
CCOC(=O)Nc1ccc2c(c1)N(C(=O)CCN(C)C)c1ccccc1S2,·,·,-13,·
COc1ccccc1S(=O)(=O)N(C)C[C@@H]1Oc2cc(C#CCC(C)C)ccc2S(=O)(=O)N([C@H](C)CO)C[C@H]1C,·,12,·,-14
SMILES,PAX8 reporter,RAD52 anneal inh,FN deposition inh,RAD54 branch
CC(C)Cc1nc2oc3c(NCC4CCCO4)ncnc3c2c2c1CCC2 (centres undefined),82*,·,14,-12
COC(=O)c1c(N)n(CCCN2CCOCC2)c2nc3ccccc3nc12,-16,·,1,79*
Cc1ccccc1NC(=O)C(=Cc1ccc(C(=O)O)cc1)C(=O)Nc1ccccc1C,109*,8,·,·
Cn1c(=O)c(Nc2ccc(O)cc2)c2c3c(cccc31)C(=O)c1ccccc1-2,83*,-1,20,·
COC(=O)[C@@]1(Cc2ccccc2)N=C(c2ccc(OCCCO)cc2)O[C@H]1c1ccccc1CN=[N+]=[N-],96*,-10,·,-1
CN(C)CC#Cc1cccc(-c2nc(C(=O)NCc3ccc4c(c3)OCO4)cc3c2[C@@H](CCO)N(S(=O)C(C)(C)C)C3)c1 (some centres undefined),-3,-27,·,-10
Cc1noc(C)c1S(=O)(=O)Nc1ccc2c(c1)C(=O)N([C@@H](C)CO)C[C@H](C)[C@@H](CN(C)S(=O)(=O)c1ccc(F)cc1)OCCCC[C@H](C)O2,-2,75*,·,-5
Cc1noc(C)c1NC(=O)N(C)C[C@@H]1Oc2ccc(NC(=O)NC(C)C)cc2CC(=O)N([C@H](C)CO)C[C@@H]1C,-3,-1,·,8
Cc1ccc(S(=O)(=O)Nc2cccc3c2O[C@H](CN(C)Cc2ccc(Cl)c(Cl)c2)[C@H](C)CN([C@@H](C)CO)C3=O)cc1,5,1,·,·
Brc1ccc(CN2CCN(Cc3c[nH]c4ccccc34)CC2)cc1,12,11,0,8
CCCOc1cccn2c(N(C)C(=O)c3ccccc3F)c(CC)nc12,-15,-16,-5,2
O=C(Nc1cccc(F)c1)N1C[C@H]2[C@@H](c3ccccc31)[C@H](CO)N2C(=O)c1cccnc1,-9,9,3,-3
COc1cccc(/C=C2/Sc3ccc(C(=O)NCCN4CCCCCC4)cc3NC2=O)c1,97*,45,-1,2
Cc1ccc(NC(=O)Nc2cnc3ccccc3c2)cc1,-113,-15,5,·
O=C(NC1CCCc2ccccc21)C1CCN(S(=O)(=O)c2cccc(C(F)(F)F)c2)CC1 (centres undefined),70*,-13,1,12
Cc1cc(C(=O)CCl)c(C)n1CCc1ccccc1,32,-12,3,·
